# Assay outcomes deposited in PubChem BioAssay by several laboratories.
# Sampled rows, rich in hits. Any-hit rate of the full collection: about 1.2%.
# CRFBP-R2 block: blocks CRF-induced signaling of the CRF-BP/CRF-R2 complex. HEK293 CRF-R2/CRF-BP, CRF-induced calcium fluorescence. inhibition, % at 11.8 µM. hit rate 0.59% among 350,000. AID 588475;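 active = inhibition of the ligand-induced calcium signal above about 50% at the single tested concentration, limit read from the data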
# Tn6 DDE FP: disrupts Tn6 cyclic peptide binding to fibrin D-Dimer-E complex. P02675. Fibrin DD(E) TRITC-Tn6 fluorescence polarization displacement. inhibition, % at 8.3 µM. hit rate 0.21% among 370,000;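 active = inhibition above a per-campaign cutoff: mean of compounds within control limits plus 3 SD, cut at about 15% in these data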;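 note: 0% = median of all compound wells on the plate and 100% = blocking peptide control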
# Target sequence (P02675 whole entry, looked up): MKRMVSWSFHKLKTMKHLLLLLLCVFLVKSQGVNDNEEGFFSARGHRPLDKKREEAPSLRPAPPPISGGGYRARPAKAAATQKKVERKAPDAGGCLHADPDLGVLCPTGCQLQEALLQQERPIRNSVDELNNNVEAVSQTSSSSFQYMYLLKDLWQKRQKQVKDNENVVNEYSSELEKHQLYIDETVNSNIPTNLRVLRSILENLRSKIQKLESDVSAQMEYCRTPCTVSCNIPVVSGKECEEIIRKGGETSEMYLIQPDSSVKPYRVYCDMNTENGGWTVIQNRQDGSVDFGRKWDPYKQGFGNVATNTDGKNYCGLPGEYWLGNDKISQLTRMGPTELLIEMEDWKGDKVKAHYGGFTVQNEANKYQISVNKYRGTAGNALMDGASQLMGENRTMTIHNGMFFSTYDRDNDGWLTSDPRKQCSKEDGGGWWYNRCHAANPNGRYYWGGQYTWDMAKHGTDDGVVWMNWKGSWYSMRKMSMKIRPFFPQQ
# CRFR2-BP ag: agonists of human CRF-binding protein/CRF-R2 receptor complex. HEK293 CRF-R2/CRF-BP, calcium dye fluorescence (FLIPR); percent of saturating CRF peptide response. activation, % at 13.2 µM. hit rate 0.46% among 350,000. AID 588473;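 active = activation of at least 50%, plus an integration ratio under a set limit after plate pattern correction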;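 note: plate controls were neutral control wells without compound for no effect and CRF at EC100 for full effect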
# Tn7 DDE FP: disrupts Tn7 cyclic peptide binding to fibrin D-Dimer-E complex; P02675; FP displacement of FITC-Tn7 peptide from fibrin DD(E); 0% = median of compound wells per plate; inhibition, % at 8.3 µM; hit rate 0.13% among 370,000; AID 720508;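 active = inhibition above the mean of compounds falling within the control limits plus 3 SD of them, cut at about 14% in these data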;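 note: 0% = plate median of compound wells and 100% = 10 µM Aha-Tn7 peptide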
#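 Assay system: human fibrin DD(E). Input: DD(E) 2 µM final. Medium: Tris buffer with calcium and detergent, pH 7.8. Compound dosing: single point at 8.3 µM. Timing: 10 min plus 3 h, room temperature. Technique: fluorescence polarization of the labelled Tn7 tracer. Read-out: percent inhibition. Replicates: singlicate testing.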
# Tn7 DDE conf: DD(E)-Tn7 binding inhibition, FP confirmation; hit rate 5% among 460; FP displacement of TRITC-Tn7 peptide from DD(E); 0% set at plate's compound-well median; inhibition, % at 8.3 µM; shares compounds with Tn7 DDE FP;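 active = inhibition above the campaign cutoff, the mean of compounds within control limits plus 3 SD, cut at about 14% in these data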;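 note: 100% = median FP of high control wells holding Aha-Tn7 inhibitor peptide; displacers lower polarization since freed probe rises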
# Tn7 DDE ctr: DD(E)-Tn7 binding inhibition, counter-screen; shares compounds with Tn7 DDE FP; fibrin DD(E), TRITC-Tn7 probe displacement, fluorescence polarization; inhibition, % at 8.3 µM; hit rate 3% among 460;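 active = inhibition above the cutoff, the mean of compounds lying between the control bounds plus 3 SD of those compounds, cut at about 17% in these data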;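 note: 0% = median of compound sample wells and 100% = excess unlabeled Aha-Tn7 peptide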
# * = called active by the depositor; · = no result shown.
SMILES,CRFBP-R2 block,Tn6 DDE FP,CRFR2-BP ag,Tn7 DDE FP,Tn7 DDE conf,Tn7 DDE ctr
Nc1nc(SCC(=O)Nc2ccc(F)cc2)[nH]c(=O)c1NC(=O)c1ccc(F)c(F)c1,15.4,7.7,1.0,2.5,·,·
CC1CCCCN1C(=O)c1ccc(C(=O)c2ccccc2)cc1 (stereo not drawn),2.1,-0.9,0.3,0.4,·,·
Cn1c(CN2CCCCC2)nc2cc(NC(=O)c3ccc(F)cc3)ccc21,6.0,-0.9,6.8,15.4*,2.0,1.7
CN(C(=O)CNC(=O)c1ccccc1OCC(=O)Nc1ccc(Br)cc1)c1ccccc1,·,-6.4,·,-2.8,·,·
CCCNC(=O)COc1ncnc2sc(C)c(C)c12,-1.5,4.0,-1.4,-2.5,·,·
O=C(N/C(C(=O)N1CCOCC1)=C(\Sc1ncccn1)c1ccccc1)c1ccccc1,-2.8,9.2,-3.9,14.8*,1.8,-0.9
C=C[C@@H]1c2cc(C)ccc2N(S(=O)(=O)c2ccc(C)cc2)[C@H](c2ccccc2)C1(C#N)C#N,-2.9,1.4,6.8,14.0*,-0.6,-13.2
Cc1ccc(C2C(C(=O)c3cccs3)=C(O)C(=O)N2c2nnc(C)s2)cc1 (stereo not drawn),-74.9,-4.3,134.3*,31.6*,3.3,-1.1
Oc1ccc2nnc3c(Br)cnn3c2c1,-64.1,-6.5,146.0*,17.1*,10.8,-0.9
CC1CCC(NC(=O)c2cc3c(=O)n(C)c4ccccc4c3n2C)CC1 (stereo not drawn),-5.6,11.0,-5.0,14.3*,1.2,-2.2
CCOC(=O)NC(=O)C(/C=N/c1sccc1C(=O)OC)=C(\C)O,-6.2,0.6,30.5,29.1*,-4.2,-8.3
C=CCN1C(=O)[C@@H](CC(=O)NCc2cccs2)[C@]2(C(=O)OCC)CCCCC/C=C/12,·,-9.8,·,5.3,·,·
COCCn1c(COc2cccc(OC)c2)nnc1SCC(=O)NC1CCCCC1,3.5,1.5,1.5,18.6*,-3.4,-4.3
COc1cc2ncnc(NCc3ccc(C)cc3)c2cc1OC,-20.4,5.5,1.9,13.9*,4.1,-3.0
COc1ccc(NC(=O)CN2C(=O)C(C)Oc3ccccc32)cc1OC (stereo not drawn),12.3,2.4,-0.3,14.2*,-1.3,-3.3
Cn1c(CC(=O)Nc2ccccc2Cl)nnc1SCC(=O)Nc1nncs1,17.4,1.6,1.0,14.1*,-8.1,-10.7
CCn1cc(C(=O)NCCCOC(C)C)c(=O)c2cc(S(=O)(=O)N3CCCC3)ccc21,-4.5,5.8,8.4,6.4,·,·
O=C(CCc1ccccc1)N[C@H]1[C@H](OC(=O)c2ccco2)CCC[C@]12C(=O)N(Cc1ccccc1)c1ccccc12,·,-0.6,·,-1.5,·,·
CC1(c2ccc(Cl)cc2)NC(=O)N(CC(=O)N2CCc3ccccc3C2)C1=O (stereo not drawn),-20.9,2.6,12.6,15.2*,10.6,5.3
N#CC1=C2C=Cc3ccccc3N2CCCC1=O,-1.4,4.6,-1.0,15.7*,2.3,0.2
CC(C)(C)c1cc[n+](-c2[nH]c(=O)sc2/C=N/NC([S-])=Nc2ccccc2)cc1,-26.7,-4.4,37.6,20.0*,-5.6,-10.5
O=C(NCc1ccc(F)cc1)c1cccc(S(=O)(=O)N2CCCC2)c1,0.0,1.7,-0.9,-0.8,·,·
Cc1ccccc1S(=O)Cc1ccc(C(=O)NC2CCN(Cc3ccccc3)CC2)o1 (stereo not drawn),16.2,-9.7,0.6,14.0*,5.3,-4.5
O=C1/C(=N\S(=O)(=O)c2cccs2)C([n+]2ccc(CCCc3ccccc3)cc2)=C([O-])c2ccccc21,-6.8,1.3,-0.7,0.8,·,·
CN(Cc1ccccc1)S(=O)(=O)c1cccc(C(=O)OCC2CCCCC2)c1,·,4.3,·,-2.5,·,·
SMILES,CRFBP-R2 block,Tn6 DDE FP,CRFR2-BP ag,Tn7 DDE FP,Tn7 DDE conf,Tn7 DDE ctr
COc1ccc(Cn2nnnc2C(c2ccc3ncccc3c2)N2CCN(C3CCCCC3)CC2)cc1 (stereo not drawn),9.0,4.5,-0.1,14.3*,0.3,1.2
COc1ccc(N=Nc2nc3cc(Br)c(Br)cc3n2C)c(OC)c1,-34.3,-0.1,41.3,27.6*,11.2,-3.3
COC(=O)c1ccc(C2NC(=O)CCC2[N+](=O)[O-])cc1 (stereo not drawn),-9.3,-9.5,0.5,14.1*,3.2,-9.9
O=C(c1ccccc1)N(c1ccccc1)C1C=CS(=O)(=O)C1 (stereo not drawn),-0.8,-5.5,1.7,-7.5,·,·
CCOc1ccc(NC(=O)CCN2CCCCC2)cc1,-5.6,-6.7,-0.2,15.8*,4.2,4.3
O=C(c1ccc2nc(Cc3ccccc3F)oc2c1)N1CC[C@H](O)C1,1.3,2.7,0.7,1.1,·,·
COC(=O)[C@H](CC(C)C)NC(=O)CC[C@H]1O[C@@H](n2cc(C)c(=O)[nH]c2=O)C[C@@H]1O,·,7.8,·,0.4,·,·
O=C(CCN1C(=O)C2CC=CCC2C1=O)NC1CCCCC1 (stereo not drawn),2.6,-8.4,-0.2,-8.7,·,·
O=C1CCCc2cc3c(cc21)CC1(C3)Cc2cc3c(cc2C1)C(=O)CCC3,-24.0,5.2,1.7,14.1*,8.2,1.9
O=C(NCCC1=CCCCC1)C1CCN(S(=O)(=O)c2ccccc2[N+](=O)[O-])CC1,·,1.3,·,-5.9,·,·
Cn1c(C(=O)NC2CCCCC2)cc2c(=O)n(C)c3ccccc3c21,-41.8,-3.0,-0.3,-4.2,·,·
COc1cccc(C(=O)N/N=c2/oc3ccccc3cc2C(N)=O)c1,4.4,-0.7,0.1,14.1*,-0.3,-1.5
c1ccc2c3c(c(CN4CCCCC4)cc2c1)COC3,-27.3,3.2,0.6,3.1,·,·
Cc1ccc(N/C=C/C(=O)c2ccc(C)cc2)cc1,5.2,4.0,2.3,14.7*,3.4,3.4
O=C(CCl)NC(Cc1ccccc1)c1ccccc1 (stereo not drawn),6.9,5.1,-0.9,14.7*,-5.3,-7.3
COc1ccccc1-c1ccc2c(c1)C(C)(Cc1cccc(C#N)c1)C(=O)N2 (stereo not drawn),·,-2.4,·,15.9*,4.1,-0.7
CCOC(=O)C1CCN(CC(=O)N2CCc3ccccc32)CC1,8.0,5.5,-1.9,13.8*,-2.7,-3.2
O=C(NCCCC1CCCC1)C1CCC(=O)N(Cc2ccc(Cl)cc2)C1 (stereo not drawn),2.6,-3.6,-1.2,14.2*,7.8,2.9
CC1(NC(=O)C23CC4CC(CC(C4)C2)C3)CCS(=O)(=O)C1 (stereo not drawn),-8.8,-2.1,0.1,-7.4,·,·
CC(c1ccc(NC(=O)OC(C)(C)C)cc1)c1cn(C)c2ccccc12 (stereo not drawn),·,5.7,·,-6.3,·,·
N#Cc1c(N)n(Cc2ccccc2)c(=O)c2cc([N+](=O)[O-])ccc12,-28.3,0.3,-0.5,-1.6,·,·
O=C(CSc1nnc(Cc2ccccc2)o1)NCCN1C(=O)CSC1=O,10.1,1.2,-1.7,16.2*,9.4,3.6
